Experimental data collected from several papers.
Protocols differ between the studies behind these lines.
Organism: Severe acute respiratory syndrome coronavirus 2

Structure (SMILES) | assay | system | setting | inhibition [%]
Cn1c(C(=O)Nc2ccc3c(c2)OCCO3)cc2c(=O)n3ccccc3nc21 | viral replication | Vero | 1 µM | 74.7
COc1ccc(C[C@@H]2c3cc(Oc4cc(C[C@@H]5c6cc(O)c(OC)cc6CCN5C)ccc4O)c(OC)cc3CCN2C)cc1 | cytopathic effect | Vero C1008 | 3.125 µM | 0
CC1=C(C/C=C(\C)CC/C=C(\C)Cc2ccc3ccccc3c2)C(=O)c2ccccc2C1=O | viral replication, inhibitor | VeroE6/TMPRSS2 | 100 µM, 72 h | 39
NCC[C@H](O)C(=O)N[C@@H]1C[C@H](N)[C@@H](O[C@H]2O[C@H](CN)[C@@H](O)[C@H](O)[C@H]2O)[C@H](O)[C@H]1O[C@H]1O[C@H](CO)[C@@H](O)[C@H](N)[C@H]1O | viral replication | Vero C1008 | 50 µM | 3
Cn1c(C(=O)Nc2ccc(Cl)cc2)cc2c(=O)n3ccccc3nc21 | viral replication | Vero | 1 µM | 74.7
O=C(CCCN1CCC(O)(c2ccc(Cl)cc2)CC1)c1ccc(F)cc1 | viral replication | Vero C1008 | 50 µM | 3
C=C(C)[C@]12C[C@@H](C)[C@@]34O[C@](Cc5ccccc5)(O[C@@H]1[C@@H]3C=C(COC(=O)Cc1ccc(O)c(OC)c1)C[C@]1(O)C(=O)C(C)=C[C@@H]41)O2 | viral replication, inhibitor | Vero C1008 | 1 µM | 53.2
OC[C@H]1O[C@@H](O[C@@H]2[C@@H](CO)OC(O)(CO)[C@H]2O)[C@H](O)[C@@H](O)[C@H]1O (mixture of isomers) | viral replication | Vero C1008 | 50 µM | 3
CC1(C)CCC(C)(C)c2cc(C#Cc3ccc(C(=O)O)cc3)ccc21 | viral replication, inhibitor | Vero C1008 | 1 µM | 56.1
Oc1c(Br)cc(Cl)c2cccnc12 | viral replication, inhibitor | Vero C1008 | 30 µM | ~103
COc1cc(F)cc2c1-c1ccc(F)cc1C21NC(=O)NC1=O (stereo not shown) | viral replication, inhibitor | Vero C1008 | 1 µM | 52
COc1c2ccoc2c(OCC=C(C)C)c2oc(=O)ccc12 | viral replication, inhibitor | Calu-3 | 50 µM | 96
O=C(/C=C/c1ccc(O)c(O)c1/C=C/c1ccc(O)c(O)c1)O[C@H](Cc1ccc(O)c(O)c1)C(=O)O | cytopathic effect, inhibitor | Vero C1008 | 3.125 µM | 0
Cc1cccn2c(=O)c3cc(C(=O)Nc4ccc(N(C)C)cc4)n(C)c3nc12 | viral replication | Vero | 1 nM | 2.51
CCCc1c(C(C)C)cc(C(C)C)c(C(C)O)c1-c1ccc(F)cc1 (stereo not shown) | viral replication, inhibitor | Vero C1008 | 1 µM | 52.8
Oc1c(Cl)cc(Cl)c2cccnc12 | viral replication, inhibitor | Vero C1008 | 30 µM | 89.8
[H]/N=C(/N)SCCCn1cc(C2=C(c3cn(C)c4ccccc34)C(=O)NC2=O)c2ccccc21 | viral replication | Vero C1008 | 50 µM | 15

Structure (SMILES) | assay | system | setting | inhibition [%]
CCCc1nc2ccc(N(CCC)C(=O)c3ccccc3)cc2c(=O)n1Cc1ccc(-c2ccccc2-c2nnn[nH]2)cc1 | viral replication, inhibitor | Vero C1008 | 1 µM | 54.3
CC(=O)c1cccc(NC(=O)c2cc3c(=O)n4ccccc4nc3n2C)c1 | viral replication | Vero | 10 nM | 43.8
COC(=O)C[C@@H]1OO[C@@](C)(/C(C)=C/C=C/Cc2ccccc2)C[C@H]1C | viral replication, inhibitor | Calu-3 | 50 µM | 4.15
C=C[C@@](C)(/C=C/c1ccc(O)cc1)CCC=C(C)C | cytopathic effect | Vero C1008 | 50 µM | 0
CCC(CC)COC(=O)[C@H](C)N[P@](=O)(OC[C@H]1O[C@@](C#N)(c2ccc3c(N)ncnn23)[C@H](O)[C@@H]1O)Oc1ccccc1 | viral replication | Vero | 1 nM | 14.8
Br.CN=c1nc(-c2ccc(OC)c(OC)c2)n(-c2ccc(F)cc2)s1 | viral replication, inhibitor, qPCR | Vero C1008 | 50 µM, 24 h | 35.6
Cc1ccc(NC(=O)c2cc3c(=O)n4cccc(C)c4nc3n2C)cc1Cl | viral replication | Vero | 1 µM | 87.3
CC1(C)CCC[C@]2(C)O[C@H]3CC[C@@]4(C)[C@@H](CC[C@]5(C)[C@@H]4CC[C@]4(C)c6c(C(O)C(=O)O)ccc(O)c6C[C@@H]54)[C@]3(C)CC[C@@H]12 (stereo partly shown) | viral replication, inhibitor | Calu-3 | 50 µM | 0
O=C(O[C@@H]1Cc2c(O)cc(O)cc2O[C@@H]1c1cc(O)c(O)c(O)c1)c1cc(O)c(O)c(O)c1 | cytopathic effect, inhibitor | Vero C1008 | 6.25 µM | 0
NS(=O)(=O)c1ccc(N2N=C(C(F)(F)F)CC2c2c[nH]c3cc(Cl)ccc23)cc1 (stereo not shown) | viral replication, inhibitor | Vero C1008 | 1 µM | 40.9
CC1=C(C/C=C(\C)CC/C=C(\C)Cc2cccc(C(C)C)c2)C(=O)c2ccccc2C1=O | viral replication, inhibitor | VeroE6/TMPRSS2 | 100 µM, 72 h | 48
O=C(Nc1ccccc1F)c1cc2c(=O)n3ccccc3nc2n1Cc1ccccc1 | viral replication | Vero | 10 µM | 96.6
O=c1[nH]c(=O)n([C@@H]2O[C@H](CO)[C@@H](O)[C@@H]2O)cc1/C=C/Br | viral replication, inhibitor | Vero C1008 | 1 µM | 52.6
C=C1C[C@H]2[C@@](C)(C(=O)C(O)=C3C(C)(C)C(=O)CC[C@@]32C)[C@@H]2C(=O)O[C@@](C)(C(=O)OC)C(=O)[C@@]12C | viral replication, inhibitor | Calu-3 | 50 µM | 82.1
CC1CCC2c3c(c4ccccc4n3Cc3ccccc3)CCN2C1 (stereo not shown) | viral replication, inhibitor | Vero C1008 | 1 µM | 54.3
CC(C)=CCc1c(O)ccc(C(=O)/C=C/c2ccc(O)cc2)c1O | cytopathic effect | Vero C1008 | 25 µM | 0
O=C(Nc1ccc(C(F)(F)F)cc1)c1cc(Cl)c(F)cc1O | viral replication, inhibitor | Vero C1008 | 1 µM | 90
